Experimental data taken from ChEMBL document CHEMBL1817578, “2-({6-[(3R)-3-amino-3-methylpiperidine-1-yl]-1,3-dimethyl-2,4-dioxo-1,2,3,4-tetrahydro-5H-pyrrolo[3,2-d]pyrimidine-5-yl}methyl)-4-fluorobenzonitrile (DSR-12727): a potent, orally active dipeptidyl peptidase IV inhibitor without mechanism-based inactivation of CYP3A” (Bioorg Med Chem, 2011).

Assays:
Dipeptidyl peptidase 4 = Dipeptidyl peptidase 4 (Homo sapiens, UniProt P27487); assay: Inhibition of DPP4 in human plasma assessed as formation of 7-amino-4-methylcoumarin from glycyl-L-proline 4-methylcoumaryl-7-amide by fluorescence assay
Chain of Dipeptidyl peptidase 4 (P27487 whole entry): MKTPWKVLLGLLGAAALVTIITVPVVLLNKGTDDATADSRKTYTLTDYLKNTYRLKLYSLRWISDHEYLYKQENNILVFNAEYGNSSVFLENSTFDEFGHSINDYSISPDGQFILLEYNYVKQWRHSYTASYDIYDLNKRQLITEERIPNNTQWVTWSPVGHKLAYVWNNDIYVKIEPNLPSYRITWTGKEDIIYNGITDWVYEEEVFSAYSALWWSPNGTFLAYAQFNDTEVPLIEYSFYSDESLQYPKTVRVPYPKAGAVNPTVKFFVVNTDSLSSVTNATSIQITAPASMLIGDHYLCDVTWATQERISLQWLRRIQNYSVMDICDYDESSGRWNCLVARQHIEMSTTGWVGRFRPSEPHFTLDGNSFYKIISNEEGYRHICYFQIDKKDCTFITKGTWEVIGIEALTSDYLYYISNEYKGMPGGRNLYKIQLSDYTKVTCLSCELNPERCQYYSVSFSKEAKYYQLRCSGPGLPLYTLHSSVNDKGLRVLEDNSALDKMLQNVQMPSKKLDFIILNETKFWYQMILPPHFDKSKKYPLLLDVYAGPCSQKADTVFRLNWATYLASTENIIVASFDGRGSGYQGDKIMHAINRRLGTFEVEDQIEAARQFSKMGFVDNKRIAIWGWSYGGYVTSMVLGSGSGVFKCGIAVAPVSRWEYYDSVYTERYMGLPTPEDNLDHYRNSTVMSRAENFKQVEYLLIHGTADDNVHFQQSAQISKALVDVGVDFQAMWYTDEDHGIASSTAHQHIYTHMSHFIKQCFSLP

Rattus norvegicus = assay: Antidiabetic activity in po dosed Zucker fatty rat assessed as reduction of blood glucose level pretreated 30 mins before glucose challenge by oral glucose tolerance test; assay type: functional, organism-based
Procedure, shortened: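 Male Zucker fatty rats, 10 weeks old, fasted 24 h, with Zucker lean rats as reference. Oral dose of 0.03–1.0 mg/kg in 0.5% methylcellulose, or vehicle alone, 30 min before oral glucose at 2 g/kg. Tail blood taken at -30, 0, 10, 30, 60 and 120 min and deproteinized with perchloric acid. Glucose measured by colorimetric kit (A505–A700) in duplicate. AUC over 0–120 min; n = 4–9; Dunnett test.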

Prolyl endopeptidase = target: T1, Prolyl endopeptidase (Homo sapiens, UniProt P48147); assay: Inhibition of prolyl oligopeptidase
T1 sequence (P48147 whole entry): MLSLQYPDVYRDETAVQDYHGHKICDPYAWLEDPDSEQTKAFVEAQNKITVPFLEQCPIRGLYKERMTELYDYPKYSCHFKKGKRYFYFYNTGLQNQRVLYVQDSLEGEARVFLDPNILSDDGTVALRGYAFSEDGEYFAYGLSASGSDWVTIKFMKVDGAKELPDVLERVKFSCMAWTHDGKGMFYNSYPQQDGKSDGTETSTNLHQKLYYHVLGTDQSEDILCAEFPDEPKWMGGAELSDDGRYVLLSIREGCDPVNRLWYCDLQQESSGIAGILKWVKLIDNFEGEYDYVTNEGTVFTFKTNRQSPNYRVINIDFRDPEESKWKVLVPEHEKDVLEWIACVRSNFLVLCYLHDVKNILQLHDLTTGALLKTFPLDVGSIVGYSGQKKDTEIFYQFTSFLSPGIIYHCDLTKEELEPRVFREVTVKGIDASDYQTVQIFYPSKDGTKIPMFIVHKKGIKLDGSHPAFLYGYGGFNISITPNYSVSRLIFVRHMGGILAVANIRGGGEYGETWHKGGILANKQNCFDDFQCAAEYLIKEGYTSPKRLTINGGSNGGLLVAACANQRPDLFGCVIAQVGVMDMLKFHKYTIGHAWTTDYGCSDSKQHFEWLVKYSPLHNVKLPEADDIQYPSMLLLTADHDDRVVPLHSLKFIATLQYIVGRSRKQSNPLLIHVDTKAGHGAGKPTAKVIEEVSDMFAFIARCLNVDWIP

[1] = target: T2, Muscarinic acetylcholine receptor M1 (Homo sapiens, UniProt P11229); assay: Binding affinity to muscarinic receptor 1
T2 sequence (P11229 whole entry): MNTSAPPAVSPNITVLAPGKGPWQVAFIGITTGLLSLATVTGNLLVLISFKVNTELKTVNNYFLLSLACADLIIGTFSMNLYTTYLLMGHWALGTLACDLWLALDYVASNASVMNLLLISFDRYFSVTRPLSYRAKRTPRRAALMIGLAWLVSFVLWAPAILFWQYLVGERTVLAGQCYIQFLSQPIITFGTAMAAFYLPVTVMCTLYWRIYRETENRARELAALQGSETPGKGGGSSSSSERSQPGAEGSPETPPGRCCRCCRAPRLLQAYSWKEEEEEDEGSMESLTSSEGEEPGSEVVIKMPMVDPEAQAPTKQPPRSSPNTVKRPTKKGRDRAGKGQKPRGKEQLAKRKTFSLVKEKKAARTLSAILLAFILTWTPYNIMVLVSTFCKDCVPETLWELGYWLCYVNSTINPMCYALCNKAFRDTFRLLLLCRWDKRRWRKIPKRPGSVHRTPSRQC

[2] = target: T3, Muscarinic acetylcholine receptor M4 (Homo sapiens, UniProt P08173); assay: Binding affinity to muscarinic receptor 4
T3 sequence (P08173 whole entry): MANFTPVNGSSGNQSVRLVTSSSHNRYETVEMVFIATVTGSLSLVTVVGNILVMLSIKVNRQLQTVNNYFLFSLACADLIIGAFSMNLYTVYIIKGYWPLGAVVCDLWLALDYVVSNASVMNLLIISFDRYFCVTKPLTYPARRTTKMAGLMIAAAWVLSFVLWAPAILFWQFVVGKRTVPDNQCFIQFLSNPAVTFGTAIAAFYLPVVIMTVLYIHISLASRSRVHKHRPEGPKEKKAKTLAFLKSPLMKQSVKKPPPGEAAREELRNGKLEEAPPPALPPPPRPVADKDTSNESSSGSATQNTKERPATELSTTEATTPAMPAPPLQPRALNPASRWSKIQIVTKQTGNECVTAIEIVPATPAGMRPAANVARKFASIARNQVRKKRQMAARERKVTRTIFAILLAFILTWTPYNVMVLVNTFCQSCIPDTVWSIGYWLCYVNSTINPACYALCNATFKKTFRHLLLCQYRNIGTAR

Cytochrome P450 3A4 = Cytochrome P450 3A4 (Homo sapiens, UniProt P08684); assay: Inhibition of CYP3A4; assay type: ADME
Chain of Cytochrome P450 3A4 (P08684 whole entry): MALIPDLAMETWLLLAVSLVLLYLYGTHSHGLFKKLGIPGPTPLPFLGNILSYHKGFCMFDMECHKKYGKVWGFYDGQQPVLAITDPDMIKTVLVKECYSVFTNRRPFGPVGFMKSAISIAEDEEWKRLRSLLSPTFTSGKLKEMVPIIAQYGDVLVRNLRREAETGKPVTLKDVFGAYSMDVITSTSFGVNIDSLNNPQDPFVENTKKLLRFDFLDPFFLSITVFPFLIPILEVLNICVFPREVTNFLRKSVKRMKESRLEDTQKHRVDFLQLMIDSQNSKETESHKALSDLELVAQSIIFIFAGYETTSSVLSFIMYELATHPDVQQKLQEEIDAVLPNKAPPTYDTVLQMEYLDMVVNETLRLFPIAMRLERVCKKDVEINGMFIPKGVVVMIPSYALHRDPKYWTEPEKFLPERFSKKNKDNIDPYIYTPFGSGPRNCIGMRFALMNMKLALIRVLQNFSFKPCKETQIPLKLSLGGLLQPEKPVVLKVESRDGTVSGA

Cytochrome P450 2D6 = Cytochrome P450 2D6 (Homo sapiens, UniProt P10635); assay: Inhibition of CYP2D6; assay type: ADME
Chain of Cytochrome P450 2D6 (P10635 whole entry): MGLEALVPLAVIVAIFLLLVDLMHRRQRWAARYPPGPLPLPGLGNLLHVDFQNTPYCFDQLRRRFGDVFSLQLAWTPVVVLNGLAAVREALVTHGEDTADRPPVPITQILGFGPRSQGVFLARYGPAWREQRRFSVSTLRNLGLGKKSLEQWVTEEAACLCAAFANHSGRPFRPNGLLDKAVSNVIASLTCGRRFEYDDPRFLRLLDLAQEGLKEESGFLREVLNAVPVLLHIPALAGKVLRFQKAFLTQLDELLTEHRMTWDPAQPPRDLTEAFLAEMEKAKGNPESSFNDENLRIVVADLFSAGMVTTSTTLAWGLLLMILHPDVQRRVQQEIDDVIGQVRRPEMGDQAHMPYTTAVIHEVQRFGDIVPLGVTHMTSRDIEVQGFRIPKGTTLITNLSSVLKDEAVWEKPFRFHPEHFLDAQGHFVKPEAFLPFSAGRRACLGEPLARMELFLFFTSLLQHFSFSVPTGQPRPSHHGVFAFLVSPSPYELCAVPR

[3] = Clearance in rat at 1 mg/kg, iv; assay type: ADME, organism-based; design: dose 1 mg/kg, route intravenous; conditions: in vivo
[4] = Volume of distribution at steady state in rat at 1 mg/kg, iv; assay type: ADME, organism-based; design: dose 1 mg/kg, route intravenous; conditions: in vivo, read-out: Vdss
[5] = Cmax in rat at 3 mg/kg, po; assay type: ADME, organism-based; design: dose 3 mg/kg, route oral; conditions: in vivo
[6] = Half life in rat at 3 mg/kg, po; assay type: ADME, organism-based; design: dose 3 mg/kg, route oral; conditions: in vivo
[7] = Oral bioavailability in rat at 3 mg/kg; assay type: ADME, organism-based; conditions: in vivo
[8] = Clearance in dog at 1 mg/kg, iv; assay type: ADME, organism-based, Canis lupus familiaris; design: dose 1 mg/kg, route intravenous; conditions: in vivo
[9] = Volume of distribution at steady state in dog at 1 mg/kg, iv; assay type: ADME, organism-based, Canis lupus familiaris; design: dose 1 mg/kg, route intravenous; conditions: in vivo, read-out: Vdss
[10] = Cmax in dog at 3 mg/kg, po; assay type: ADME, organism-based, Canis lupus familiaris; design: dose 3 mg/kg, route oral; conditions: in vivo
[11] = Half life in dog at 3 mg/kg, po; assay type: ADME, organism-based, Canis lupus familiaris; design: dose 3 mg/kg, route oral; conditions: in vivo
[12] = Volume of distribution at steady state in monkey at 1 mg/kg, iv; assay type: ADME, organism-based, Macaca mulatta; design: dose 1 mg/kg, route intravenous; conditions: rhesus monkey, in vivo, read-out: Vdss
[13] = Half life in monkey at 1 mg/kg, iv; assay type: ADME, organism-based, Macaca mulatta; design: dose 1 mg/kg, route intravenous; conditions: rhesus monkey, in vivo
[14] = Cmax in monkey at 3 mg/kg, po; assay type: ADME, organism-based, Macaca mulatta; design: dose 3 mg/kg, route oral; conditions: rhesus monkey, in vivo
[15] = Half life in monkey at 3 mg/kg, po; assay type: ADME, organism-based, Macaca mulatta; design: dose 3 mg/kg, route oral; conditions: rhesus monkey, in vivo
[16] = Plasma protein binding in rat; assay type: ADME, cell-free; conditions: read-out: PPB (converted)
[17] = Plasma protein binding in dog; assay type: ADME, cell-free, Canis lupus familiaris; conditions: read-out: PPB (converted)
[18] = Plasma protein binding in human; assay type: ADME, cell-free; conditions: read-out: PPB (converted)
[19] = AUC in Zucker fatty rat at 3 mg/kg, po after 3 hrs; assay type: ADME, organism-based; design: time < 3 hr, dose 3 mg/kg, route oral; conditions: plasma
[20] = Solubility of the compound in buffered water at pH 1.2 to 6.8; assay type: physicochemical
Procedure, shortened: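 Free amine form dissolved in buffered water at pH 1.2, 5.5 and 6.8.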

[21] = Toxicity in monkey assessed as organ toxicity after 2 weeks repeated dosage; assay type: organism-based, Macaca mulatta; conditions: rhesus monkey, in vivo
Procedure, shortened: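 2-week repeated-dose toxicity study; rats n = 5 per sex, monkeys n = 1 per sex.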

For `Cn1c(=O)c2c(cc(N3CCC[C@@](C)(N)C3)n2Cc2cc(F)ccc2C#N)n(C)c1=O`, the IC50 (Dipeptidyl peptidase 4) was 0.0011 µM, the Activity (Rattus norvegicus) was “Dose-dependent effect” and the IC50 (Prolyl endopeptidase) was over 50 µM. It also gave an IC50 [1] of over 10 µM, an IC50 [2] of over 10 µM and an IC50 (Cytochrome P450 3A4) of over 50 µM. The IC50 (Cytochrome P450 2D6) was 38 µM, the clearance [3] was 40 mL/min/kg and the Vd [4] was 6.5 L/kg. The Cmax [5] was 76 ng/mL, the half-life [6] was 3.3 h and the bioavailability [7] was 52%. It also gave a clearance [8] of 29 mL/min/kg, a Vd [9] of 5.8 L/kg and a Cmax [10] of 245 ng/mL. The half-life [11] was 3.9 h, the Vd [12] was 10 L/kg and the half-life [13] was 4.8 h. It also gave a Cmax [14] of 77 ng/mL, a half-life [15] of 15 h and a fraction unbound [16] of 0.22. It also gave a fraction unbound [17] of 0.41, a fraction unbound [18] of 0.27 and an AUC at 3 h [19] of 2170 ng·h/mL. For the same molecule, the solubility [20] was over 1000 µg/mL and the NOAEL at 336 h [21] was 60 mg/kg/day.
